Assay outcomes as filed in PubChem BioAssay.
TNAP act hi DEA: activators of human TNAP at high phosphate acceptor concentration; P05186; purified TNAP, CDP-star luminescence, 1 M DEA, 30 min; active compounds read high; 0 = EDTA background, 1 = DMSO-only activity; activation factor at 20 µM; 200,000 tested, under 10 active;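 active means activation factor at least 2 at 20 µM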
Target sequence (P05186 whole entry, looked up): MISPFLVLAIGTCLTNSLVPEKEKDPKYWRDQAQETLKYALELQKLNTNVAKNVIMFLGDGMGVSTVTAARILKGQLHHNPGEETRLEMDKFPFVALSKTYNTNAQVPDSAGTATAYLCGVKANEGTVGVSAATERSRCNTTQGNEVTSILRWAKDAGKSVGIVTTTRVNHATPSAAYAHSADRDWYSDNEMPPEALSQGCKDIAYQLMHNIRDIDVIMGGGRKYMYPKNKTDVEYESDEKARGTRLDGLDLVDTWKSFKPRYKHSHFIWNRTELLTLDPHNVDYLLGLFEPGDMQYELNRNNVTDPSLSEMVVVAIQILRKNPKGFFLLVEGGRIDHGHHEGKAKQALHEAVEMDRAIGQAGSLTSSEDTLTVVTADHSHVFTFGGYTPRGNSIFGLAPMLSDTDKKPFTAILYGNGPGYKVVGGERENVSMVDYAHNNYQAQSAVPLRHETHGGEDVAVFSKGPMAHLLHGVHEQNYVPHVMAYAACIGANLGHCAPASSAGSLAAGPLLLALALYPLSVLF
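Assay system: human TNAP; Input: enzyme diluted 1/800 final; Reagent: CDP-star luminogenic substrate at 100 µM final; Timing: 30 min, room temperature; Signal: luminescence; Evaluation: TNAP activation factor scaled between EDTA and DMSO control wells.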
bCat KO growth: beta-catenin-lacking colon tumor cell growth suppression; HCT116 beta-catenin knockout viability, CellTiter-Glo, 60 h; active compounds read low; viability, % at 10 µM; 1.5% of 140,000 active;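 active means viability at or under a set limit, the compound median less 4 SD, cut at about 6% in these data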;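 further: 0% = Hyamine 1622 control at 20 µM and 100% = untreated cell control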
L major viab: inhibitors of Leishmania major promastigote growth. AID 1063. 9% of 200,000 active. Leishmania major promastigotes, resazurin fluorescence viability. inhibition, % at 10 µM; in the data active means inhibition above about 50%;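 further: promastigotes grown with compound for 44 hours at 28 °C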
TNAP inh hiacc: inhibitors of human TNAP at high phosphate acceptor concentration; purified TNAP, CDP-star luminescence, 1 M DEA; AID 1135; inhibition, % at 20 µM; P05186; 0.03% of 200,000 active;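 active means over 50% inhibition of tissue-nonspecific alkaline phosphatase at 20 µM in the single-dose screen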;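 further: plate controls were DMSO wells for no effect and EDTA-quenched wells as full inhibition for full effect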
TNAP inh noacc: TNAP (human) inhibition, acceptor-free conditions; purified TNAP, CDP-star luminescence, 30 min; 0.26% of 200,000 active; inhibition, % at 20 µM; P05186;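 active means tissue-nonspecific alkaline phosphatase inhibition above about 50% at 20 µM in the single-dose screen, limit read from the data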;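 further: 0% = DMSO negative control and 100% = EDTA positive control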
PTEN del growth: suppresses growth of cells with PTEN deletion. HCT116 PTEN-null viability, CellTiter-Glo, 60 h; active compounds read low. viability, % at 10 µM. 1.2% of 140,000 active. AID 827;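 active means viability at or below a set limit, 4 SD under the median of all tested compounds, cut at about 3.7% in these data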;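 further: PTEN knockout HCT116 line with beta catenin targeted HCT116 as companion control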
* hit, by the source's call. In the library only some 9.6% were active in any assay of this set; here they are far more common.

COc1cccc(C(=O)Nc2ccc(S(=O)(=O)NCc3ccco3)cc2)c1 was read as TNAP act hi DEA 1.1, bCat KO growth 87.7, L major viab -7.4, TNAP inh hiacc -6.1, TNAP inh noacc -18.0 and PTEN del growth 93.2.
O=c1[nH]nc(-c2cccs2)c2ccccc12 was read as TNAP act hi DEA 1.1, L major viab 1.1, TNAP inh hiacc -5.5 and TNAP inh noacc -3.8.
For O=[N+]([O-])c1ccc(N/N=C/c2cccc(O)c2O)c(S(=O)(=O)N2CCOCC2)c1 the results were TNAP act hi DEA 0.6, L major viab -0.3, TNAP inh hiacc 39.1 and TNAP inh noacc 78.9*.
For COc1ccccc1CN(Cc1cc2c(C)ccc(C)c2[nH]c1=O)Cc1nnnn1Cc1ccco1 the results were TNAP act hi DEA 1, bCat KO growth 55.3, L major viab 99.8*, TNAP inh hiacc -4.3, TNAP inh noacc -9.3 and PTEN del growth 52.7.
For COc1ccccc1NC(=O)CC1S/C(=N/N=C2\CCCc3ccccc32)NC1=O (centres undefined) the results were TNAP act hi DEA 1, L major viab 3.9, TNAP inh hiacc -4.2 and TNAP inh noacc -7.9.
`CCN(CC)S(=O)(=O)c1cc(NS(=O)(=O)c2ccccc2)ccc1C` gave TNAP act hi DEA 1, bCat KO growth 97.6, L major viab 52.0*, TNAP inh hiacc -0.9, TNAP inh noacc 9.7 and PTEN del growth 96.8.
Cn1c(=NC(=O)c2ccc(S(=O)(=O)N3CCCc4ccccc43)cc2)sc2cc(S(C)(=O)=O)ccc21 was read as TNAP act hi DEA 1, bCat KO growth 90.1, L major viab 99.1*, TNAP inh hiacc 4.4, TNAP inh noacc 2.5 and PTEN del growth 90.2.
Cc1cc(N/N=C/c2ccc(O)cc2O)nc(-n2nc(C)cc2C)n1 was read as TNAP act hi DEA 0.9, bCat KO growth 7.0, L major viab 100.3*, TNAP inh hiacc 5.1, TNAP inh noacc -106.2 and PTEN del growth 6.5.
Screening O=C(CN1CCCc2ccccc21)N/N=C/c1ccccc1O returned TNAP act hi DEA 1, bCat KO growth 14.3, L major viab 98.6*, TNAP inh hiacc 3.8, TNAP inh noacc -6.0 and PTEN del growth 10.6.
Screening C[C@@]1([C@@H](NC(=O)c2cccs2)c2ccc(-c3ccccc3)cc2)C[C@H]1C1CCCCC1 returned TNAP act hi DEA 1, bCat KO growth 62.2, L major viab 24.4, TNAP inh hiacc 0.2, TNAP inh noacc -6.4 and PTEN del growth 63.9.
Screening Cc1ccccc1NC(=S)N(C)Cc1cn(C)c2ccccc12 returned TNAP act hi DEA 1, bCat KO growth 93.0, L major viab 63.1*, TNAP inh hiacc 3.0, TNAP inh noacc -16.4 and PTEN del growth 95.1.
`C=CCc1c(C)[nH]c(=O)[nH]c1=O` gave TNAP act hi DEA 1, L major viab 0.6, TNAP inh hiacc -3.3 and TNAP inh noacc -0.7.
COc1ccc2nc(N3C(=O)CC(Cc4ccc(C)cc4)C3=O)sc2c1 (centres undefined) was read as TNAP act hi DEA 1, bCat KO growth 89.5, L major viab 75.7*, TNAP inh hiacc 1.1, TNAP inh noacc -3.6 and PTEN del growth 90.5.
`CCOc1ccc(C(=O)NCC(=O)Nc2ccc(N3CCOCC3)cc2)cc1OCC` gave TNAP act hi DEA 1, L major viab -0.3, TNAP inh hiacc -2.1 and TNAP inh noacc -19.2.
For O=C(C1CCCN(S(=O)(=O)c2ccccc2[N+](=O)[O-])C1)N1CCN(c2ccccc2)CC1 (centres undefined) the results were TNAP act hi DEA 1, bCat KO growth 86.1, L major viab 0.9, TNAP inh hiacc 4.2, TNAP inh noacc -10.3 and PTEN del growth 76.3.
Screening Cc1nc(-n2ncc(C#N)c2N)c2c3c(sc2n1)CCC3 returned TNAP act hi DEA 1, bCat KO growth 84.0, L major viab 3.3, TNAP inh hiacc -4.3, TNAP inh noacc 9.1 and PTEN del growth 2.0*.
`CCCCN(CCCC)C(=O)c1ccccc1NC(=O)CN1C(=O)c2ccccc2C1=O` gave TNAP act hi DEA 1.1, bCat KO growth 101.0, L major viab -6.9, TNAP inh hiacc -6.8, TNAP inh noacc 0.2 and PTEN del growth 112.7.
Screening N#C/C(=C\c1ccccc1C(F)(F)F)C(=O)Nc1ccccc1 returned TNAP act hi DEA 1, bCat KO growth 76.8, L major viab 1.9, TNAP inh hiacc 3.5, TNAP inh noacc -20.4 and PTEN del growth 75.0.
O=C(CSc1ccc(Br)cc1)N1CCN(C(=O)c2ccco2)CC1 was read as TNAP act hi DEA 1, L major viab -3.9, TNAP inh hiacc -1.8 and TNAP inh noacc 2.6.
N#Cc1ccsc1NC(=O)CN1CCN(S(=O)(=O)c2ccccc2C(F)(F)F)CC1 was read as TNAP act hi DEA 1, bCat KO growth 82.9, L major viab 3.2, TNAP inh hiacc -2.0, TNAP inh noacc 0.4 and PTEN del growth 74.0.
For Cn1cc(/C=C(\C#N)C(=O)Nc2ncc(Cc3cccc(Cl)c3)s2)c2ccccc21 the results were TNAP act hi DEA 0.9, bCat KO growth 29.4, L major viab 91.1*, TNAP inh hiacc 11.1, TNAP inh noacc 8.2 and PTEN del growth 40.2.
For COc1ccc2nc3sc(C(=O)NCCCN4CCc5ccccc5C4)cc3cc2c1 the results were TNAP act hi DEA 1, bCat KO growth 71.8, L major viab 99.7*, TNAP inh hiacc 0.7, TNAP inh noacc -8.1 and PTEN del growth 75.0.
Screening CC(C(=O)OCc1nnc(-c2ccccc2)o1)N1C(=O)C2CCCCC2C1=O (centres undefined) returned TNAP act hi DEA 1, L major viab -0.4, TNAP inh hiacc -1.7 and TNAP inh noacc -8.8.
For Cc1ccc(C)n1-c1cccc(NC(=O)c2ccccc2)c1 the results were TNAP act hi DEA 1, bCat KO growth 16.0, L major viab 76.1*, TNAP inh hiacc -2.7, TNAP inh noacc -16.0 and PTEN del growth 9.2.
For Cc1cccc(NC(=O)c2ccc(CN3CCN(Cc4ccccc4)CC3)cc2)c1 the results were TNAP act hi DEA 1.1, L major viab 99.5*, TNAP inh hiacc -5.1 and TNAP inh noacc -5.0.
Screening Cc1cc(C(=O)N/N=C/c2ccco2)c2ccccc2n1 returned TNAP act hi DEA 1.1, bCat KO growth 88.0, L major viab 15.1, TNAP inh hiacc -6.0, TNAP inh noacc -9.2 and PTEN del growth 93.0.
Screening NC(=O)CCC(NS(=O)(=O)c1ccc(Cl)cc1)C(=O)NCc1ccccc1 (centres undefined) returned TNAP act hi DEA 1, bCat KO growth 101.8, L major viab -5.2, TNAP inh hiacc -1.6, TNAP inh noacc -3.0 and PTEN del growth 100.6.
For O=C(COC(=O)c1cccnc1Cl)NCc1cccs1 the results were TNAP act hi DEA 1, L major viab 0.4, TNAP inh hiacc -1.0 and TNAP inh noacc -2.8.
Screening CCOC(=O)C(CC)(CC)C(=O)/C=C/c1ccc(Br)cc1 returned TNAP act hi DEA 1, bCat KO growth 9.8, L major viab 83.0*, TNAP inh hiacc -2.7, TNAP inh noacc -7.1 and PTEN del growth 7.0.
